Measurements as given in ChEMBL document CHEMBL4610088, “Higginsianins D and E, Cytotoxic Diterpenoids Produced by Colletotrichum higginsianum” (J Nat Prod, 2020).
The source made the active and inactive calls. No cut-off for these calls is given here.

Legend:
[1] = tested on: HaCaT; assay: Cytotoxicity against human HaCaT cells assessed as reduction in cell viability at 1 uM after 24 hrs by MTT assay relative to control; format: cell-based
Outline: (§1)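 Cells cultured in DMEM with 10% FBS at 37 °C, 5% CO2. 2×10^4 cells seeded per well, exposed to 1 or 10 μM compound for 24, 48 and 72 h. MTT (0.5 mg/mL, phenol red-free DMEM) 3 h at 37 °C; formazan dissolved in acidic isopropanol. A570–A630 read; viability = test/control absorbance. Quadruplicate wells, three independent experiments.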

[2] = tested on: NCI-H1299; assay: Cytotoxicity against human NCI-H1299 cells at 1 uM after 72 hrs by MTT assay relative to control; format: functional; outline: as §1
[3] = tested on: HaCaT; assay: Cytotoxicity against human HaCaT cells at 10 uM after 48 hrs by MTT assay relative to control; format: cell-based; outline: as §1
[4] = tested on: HaCaT; assay: Cytotoxicity against human HaCaT cells at 1 to 10 uM after 72 hrs by MTT assay; format: cell-based; outline: as §1
[5] = tested on: HaCaT; assay: Cytotoxicity against human HaCaT cells assessed as reduction in cell viability at 10 uM after 24 hrs by MTT assay relative to control; format: cell-based; outline: as §1
[6] = tested on: NCI-H1299; assay: Cytotoxicity against human NCI-H1299 cells at 10 uM after 72 hrs by MTT assay relative to control; format: functional; outline: as §1
[7] = tested on: HaCaT; assay: Cytotoxicity against human HaCaT cells at 10 uM after 24 to 72 hrs by MTT assay; format: cell-based; outline: as §1
[8] = tested on: A-431; assay: Cytotoxicity against human A431 cells after 72 hrs by MTT assay; format: functional, cell-based; details: A-431, 72 h; outline: as §1

Compound | Activity [1] | Activity [2] | Activity [3] | Activity [4] | Activity [5] | Activity [6] | Activity [7] | IC50 [8] [nM]
C=C1CC[C@H]2[C@](C)(CCC=C(C)C)[C@H](O)CC[C@]2(C)[C@@H]1C[C@]1(C(=O)OC)OC(C)=C(C)C1=O | Non-Toxic | inactive | Toxic | Non-Toxic | Non-Toxic | inactive |  | 
C=C1CC[C@H]2[C@](C)(CCC=C(C)C)[C@H](O)CC[C@]2(C)[C@@H]1Cc1c(O)c(C)c(C)oc1=O |  |  |  |  |  |  | Toxic | 
C=C1CC[C@H]2[C@](C)(CCC=C(C)C)[C@H](O)CC[C@]2(C)[C@@H]1C[C@@]1(C(=O)OC)OC(C)=C(C)C1=O | 40% | 22% | Toxic | Non-Toxic | 37% | 26% |  | 1000
